Source: PubChem
An excerpt weighted towards active compounds, which were near 2.4% of everything screened.
HNF4A DNA FP: change in binding of human HNF4 alpha to DNA; HNF4a-FITC DNA binding, fluorescence polarization, 1 h; activity change, % at 10 µM; 360,000 compounds, 0.3% hits; in the data active = activity change above about 30%, passing the limit was not always enough
Tb MetRS inh: blocks T. brucei methionyl-tRNA synthetase activity. inhibition, % at 11.9 µM. 360,000 compounds, 0.4% hits. purified T. brucei MetRS, ATP depletion, Kinase-Glo luminescence. AID 624268;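 active = inhibition above a per-plate cutoff of the control wells' mean inhibition plus 3 SD, cut at about 5.5% in these data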;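 also: 0% = DMSO wells median and 100% = median of wells with control inhibitor compound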
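Assay system: T. brucei methionyl-tRNA synthetase, purified | Medium: HEPES buffer with MgCl2, KCl, DTT, spermine, BSA, pyrophosphatase | Compound: 11.9 µM single point | Incubation: 15 min enzyme-compound preincubation, 2 h reaction, 10 min detection, 25 °C | Measured by: Kinase-Glo luciferase luminescence reporting remaining unconsumed ATP | Measure: % inhibition normalized to control-well medians | Replication: Singlicate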
CSN inh: inhibitors of human CSN-mediated cullin deneddylation. 360,000 compounds, 0.38% hits. inhibition, % at 12.5 µM. Purified CSN, SCF-Nedd8-OG deneddylation, fluorescence polarization;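 active = pattern-corrected inhibition above about 35%, with an unprinted fluorescence ratio check between 0.5 and 1.5, limit read from the data, passing the limit was not always enough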;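 also: 0% = enzyme with substrate and 100% = substrate without enzyme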
Target sequence (Q92905 whole entry, looked up, one chain of several): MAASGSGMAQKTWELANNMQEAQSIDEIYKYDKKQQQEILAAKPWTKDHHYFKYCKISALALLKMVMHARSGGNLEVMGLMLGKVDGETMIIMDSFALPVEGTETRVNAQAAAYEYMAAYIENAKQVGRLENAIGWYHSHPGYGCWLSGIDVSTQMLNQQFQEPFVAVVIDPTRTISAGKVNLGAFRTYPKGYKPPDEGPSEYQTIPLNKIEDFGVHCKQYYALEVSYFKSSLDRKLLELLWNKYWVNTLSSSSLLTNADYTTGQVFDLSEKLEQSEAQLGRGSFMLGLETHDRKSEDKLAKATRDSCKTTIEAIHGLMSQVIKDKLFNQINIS
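Schedule: reaction 90 min, room temperature / Assay system: HEK293T-derived human Csn5 enzyme / Input: Csn5 at 0.24 nM final / Measure: inhibition of Csn5 cleavage, % / Control set: substrate-only high control, full reaction low control / Technique: fluorescence polarization of the substrate / Buffer or medium: Tris/NaCl/DTT buffer, pH 7.5 / Reagent: SCFSkp2-Nedd8OG substrate at 10 nM final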
Neddyl block: blocks human cullin neddylation; AID 651699; inhibition, % at 25 µM; 360,000 compounds, 0.58% hits; TR-FRET cullin neddylation, biochemical; P61081+Q13564; in the data active = inhibition above about 36%
Rpn11 inh: Rpn11 (human) deubiquitinase inhibition; 360,000 compounds, 0.59% hits; human 26S proteasome, Ub4-pepOG fluorescence polarization; 20S core pre-blocked with epoxomicin; inhibition, % at 20 µM;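 active = inhibition at 20 µM, scaled to each plate's controls, above about 33%, limit read from the data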
PREPL inh: inhibits the human prolyl oligopeptidase-like enzyme. 320,000 compounds, 0.68% hits. AID 2751. inhibition, % at 5.96 µM. Q4J6C6. recombinant PREPL, fluorescence polarization activity-based probe;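 also: 0% = enzyme with DMSO and 100% = wells lacking enzyme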
PREPL confirm: human PREPL inhibition, confirmation; shares compounds with PREPL inh; recombinant PREPL, fluorescence polarization activity probe; inhibition, % at 5.96 µM; 2,000 compounds, 67% hits;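 also: 0% = protein with DMSO and 100% = wells lacking protein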
Numbers without * were called inactive; . = not tested or not shown. Rule as the data show it, unless noted: active = inhibition above about 43%; inactive = the rest.

SMILES	HNF4A DNA FP	Tb MetRS inh	CSN inh	Neddyl block	Rpn11 inh	PREPL inh	PREPL confirm
CCNC(=O)N(C)c1c(CC)nc2ccc(C(=O)N3CCN(S(=O)(=O)CC)CC3)cn12	3	0	0	1	-9	.	.
CCN1CCN(c2cc(C)c3cc(NC(=O)c4ccc5c(c4)OCO5)ccc3n2)CC1	1	0	0	4	-1	44*	20
COc1cc(/C=N/NC(=O)c2sc(N)c(C#N)c2C)ccc1O	2	-1	-8	10	0	24	.
COc1ccc(NC(=O)CN(C)C(=O)CCCc2c[nH]c3ccccc23)cc1	0	0	-2	23	-4	14	.
C=CCOc1ccc(C=NNc2ccc(S(=O)(=O)Nc3ccccc3C(=O)O)cc2[N+](=O)[O-])cc1OC	-60	0	40	-65	-2	62*	36
O=C(C1=C[C@H](c2ccc(C(F)(F)F)cc2)C[C@H](OCc2ccc(CO)cc2)O1)N1CCN(Cc2ccc3c(c2)OCO3)CC1	2	0	3	-3	9	46*	44*
NCCSc1c(-c2ccc(Cl)cc2)[nH]c2ccccc12	3	-1	-3	32	4	46*	39
C#CCOCCOCCOCCNc1nc(N2CCN(C(=O)CCCCCCCCCCNC(=O)[C@H](CCCCN)n3cc(CCO)nn3)CC2)nc(N2CCN(C(=O)CCCCCCCCCCNC(=O)[C@H](CCCCN)n3cc(C[C@@H](C)CC)nn3)CC2)n1	.	.	.	.	.	45*	55*
Cc1ccc2oc(NC3=NC4(CCCC4)C4=C(CCCC4=O)N3)nc2c1	-3	-1	2	18	3	.	.
O=C(NC1CC1)c1ccc(S(=O)(=O)NCC2CCCCC2)cc1	-1	-1	2	-2	-3	-1	.
CC(CO)Nc1nc(SCc2ccccc2)nc2sc3c(c12)CCC3 (centres undefined)	1	-1	33	5	0	44*	41
COc1cc(/C=C2/C(=N)N3C(SC)=NSC3=NC2=O)ccc1OC(=O)c1ccco1	22	0	29	-30	20	54*	64*
O=C(Nc1ccc(Nc2ccncc2)cc1)c1ccc([N+](=O)[O-])cc1	3	0	-2	-61	-1	6	.
CCO[C@H]1OC(C(=O)N2CCN(Cc3ccc4c(c3)OCO4)CC2)=C[C@@H](c2ccc(Br)cc2)[C@@H]1CCCO	1	0	-1	-4	0	47*	44*
C#CCOCCOCCOCCNc1nc(N2CCN(C(=O)CCCCCCCCCCNC(=O)[C@H](CCCCN)n3cc(C)nn3)CC2)nc(N2CCN(C(=O)CCCCCCCCCCNC(=O)[C@@H]([C@H](C)O)n3cc(C)nn3)CC2)n1	-1	0	-2	-19	2	36	.
Cc1sc2ncnc(N/N=C/c3ccccc3O)c2c1C	0	-2	9	50*	7	66*	65*
CCC(CO)Oc1cc(NCc2cccc(Cl)c2)c2ncn(C(C)C)c2c1 (centres undefined)	10	1	11	-14	6	57*	38
C=CCOc1ccc(/C=C2\C(=N)N3N=C(S(=O)(=O)CC)SC3=NC2=O)cc1OC	7	0	4	-18	5	1	.
COc1cc(/C=C2\C(=O)N(c3ccc(S(N)(=O)=O)cc3)N=C2C)ccc1OC(=O)c1ccco1	-6	0	-5	-1	-2	54*	83*
Cc1nc2c(C#N)cnn2c2c1CCN(Cc1ccccc1)N2C	0	0	-2	16	2	-3	.
O=C1NC[C@H](CCCCN2C[C@H](Cc3ccccc3)N(CC3CCCCC3)C(=O)C2=O)N(CC2CCCCC2)C1=O	0	0	-2	0	.	.	.
COc1cc2c(C#N)c(N3CCN(c4ccccc4OC)CC3)nc(N)c2c(N)n1	6	0	16	1	-2	49*	46*
COc1c(O)ccc(/C=C(\C#N)c2nc3ccccc3[nH]2)c1[N+](=O)[O-]	8	1	-1	-24	-7	56*	16
CN(Cc1cc([N+](=O)[O-])ccc1Cl)C(=O)C[n+]1ccccc1	4	-1	-2	-23	12	7	.
C#CCOCCOCCOCCNc1nc(N2CCN(C(=O)CCCCCCCCCCNC(=O)[C@H](CCCCN)n3cc(C)nn3)CC2)nc(N2CCN(C(=O)CCCCCCCCCCNC(=O)[C@H](CCCN=C(N)N)n3cc(C[C@@H](C)CC)nn3)CC2)n1	.	.	.	.	.	47*	56*
SMILES	HNF4A DNA FP	Tb MetRS inh	CSN inh	Neddyl block	Rpn11 inh	PREPL inh	PREPL confirm
COc1cc2cc(C)c(Br)c(OC)c2cc1OC	-3	0	6	4	1	.	.
COc1cccc(CNC(=O)c2ccncc2)c1	0	0	-4	8	-3	1	.
CC(C)CC1Nc2ncnc(N3CCN(c4ccccc4)CC3)c2N(Cc2ccc(Cl)cc2)C1=O (centres undefined)	4	0	1	-18	4	8	.
C=C1N(C)c2cc([N+](=O)[O-])c(N)cc2C1(C)C	1	-1	1	-40	3	85*	44*
O=c1oc2c3c4c(cc2s1)CCCN4CCC3	-35	0	-5	-19	-64	17	.
Cc1ccc(OCC(=O)Nc2ccc(N3CCN(C(=O)c4ccco4)CC3)cc2)cc1C	1	0	-1	0	-1	52*	57*
Cc1cccc(OC(C)C(=O)Nc2ccc(N3CCCCC3)cc2)c1 (centres undefined)	-3	-1	0	11	2	44*	44*
COc1cc2[nH]c3c(N4CCN(c5ccccn5)CC4)ncnc3c2cc1OC	-2	0	6	.	-3	69*	69*
O=C(C1=C[C@@H](c2ccc(Br)cc2)C[C@@H](OCc2ccc(CO)cc2)O1)N1CCN(Cc2ccccc2)CC1	1	0	2	-28	13	66*	53*
CCOc1ccc(NCc2nc3ccccc3n2CCOc2ccccc2)cc1	2	-1	0	3	2	45*	45*
Cn1c(N/N=C/c2c[nH]c3ccccc23)nc2ccccc21	-3	1	3	-5	16	53*	65*
CCc1cc(=O)oc2c(C)c(OC(C)C(=O)NC3CC(C)(C)NC(C)(C)C3)ccc12 (centres undefined)	1	1	-7	29	4	49*	38
Oc1cc(Nc2ccncc2)cc2cccnc12	1	0	1	-39	-24	47*	51*
CN(C)c1ccc(CCc2ccc(N)cc2)cc1	2	0	10	9	19	4	.
Cc1ccc2nc3c(cc(C(=O)NCCc4ccccc4)c(=N)n3CCN3CCOCC3)c(=O)n2c1	-1	0	2	.	-9	45*	42
CCc1c(C)nc2cc(-c3ccc(OC)c(OC)c3)nn2c1N1CCCC1	0	-1	3	.	4	45*	38
